Experiments:
Type in all cases: functional
[1] = tested on: SNB-75; assay: Growth inhibition of human SNB75 cells after 48 hrs by sulforhodamine B assay; settings: SNB-75, 48 h; for CC50: read-out: LC50 (the source's name)
In short: (§1)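 NCI 60-cell screen, five-dose mode. Cells grown in RPMI 1640 with 5% FBS and 2 mM L-glutamine and plated at 5000-40,000 cells/well according to doubling time. After 24 h preincubation, a Tz plate was TCA-fixed. Five concentrations (10-fold or 1/2 log dilutions) were applied for 48 h at 37 °C. SRB staining read at 515 nm. IC50 taken from [(Ti-Tz)/(C-Tz)]×100 = 50.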

[2] = tested on: A498; assay: Growth inhibition of human A498 cells after 48 hrs by sulforhodamine B assay; settings: A498, 48 h
In short: (§2)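 NCI five-dose SRB assay in RPMI 1640 with 5% FBS and 2 mM L-glutamine. Cells were preincubated 24 h, then exposed 48 h at 37 °C to five concentrations (10-fold or half-log serial dilutions from DMSO stocks). TCA fixation, SRB staining, and absorbance at 515 nm followed. IC50 was taken where [(Ti−Tz)/(C−Tz)]×100 = 50, with Tz as time-zero cell density.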

[3] = tested on: HL-60(TB); assay: Cytotoxicity against human HL-60(TB) cells assessed as cell growth at 1 uM after 48 hrs by sulforhodamine B assay; settings: HL-60, 48 h, read-out: Activity
In short: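 NCI 60-cell panel. Cells are grown in RPMI 1640 with 5% FBS and 2 mM L-glutamine, seeded at 5000–40,000 cells/well according to doubling time, and preincubated 24 h. Time-zero plates are TCA-fixed. Compound from DMSO stock is given at five 10-fold or 1/2-log concentrations for 48 h at 37 °C, 5% CO2. Suspension cells are fixed with 80% TCA (final 16%) and SRB-stained, with absorbance at 515 nm. Percent growth is derived from Tz, control and test readings.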

[4] = tested on: CAKI-1; assay: Cytotoxicity against human Caki1 cells assessed as cell growth at 10 uM; settings: read-out: Activity
In short: (§3)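 Single-dose NCI-60 screen at 10 µM. Cells were grown in RPMI 1640 with 5% FBS and 2 mM L-glutamine, then treated for 48 h at 37 °C. Protein was measured by SRB staining with absorbance at 515 nm. Percentage growth was recorded, and inhibition percentage was calculated as 100 minus growth percentage.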

[5] = tested on: Malme-3M; assay: Cytotoxicity against human MALME-3M cells assessed as cell growth at 0.001 uM after 48 hrs by sulforhodamine B assay; settings: read-out: Activity
[6] = tested on: HCC 2998; assay: Cytotoxicity against human HCC2998 cells assessed as cell growth at 0.01 uM after 48 hrs by sulforhodamine B assay; settings: HCC 2998, 48 h, read-out: Activity
[7] = tested on: SNB-75; assay: Cytotoxicity against human SNB75 cells assessed as cell growth at 100 nM after 48 hrs by sulforhodamine B assay; settings: SNB-75, 48 h, read-out: Activity
[8] = tested on: OVCAR-5; assay: Cytotoxicity against human OVCAR5 cells assessed as cell growth at 0.001 uM after 48 hrs by sulforhodamine B assay; settings: OVCAR-5, 48 h, read-out: Activity
[9] = tested on: HCT-15; assay: Growth inhibition of human HCT15 cells after 48 hrs by sulforhodamine B assay; settings: HCT-15, 48 h; for CC50: read-out: LC50 (the source's name); in short: as §1
[10] = tested on: HCT-15; assay: Cytotoxicity against human HCT15 cells assessed as cell growth at 1 uM after 48 hrs by sulforhodamine B assay; settings: HCT-15, 48 h, read-out: Activity
[11] = tested on: COLO 205; assay: Cytotoxicity against human COLO205 cells assessed as cell growth at 10 uM after 48 hrs by sulforhodamine B assay; settings: COLO 205, 48 h, read-out: Activity
[12] = tested on: K562; assay: Cytotoxicity against human K562 cells assessed as cell growth at 0.001 uM after 48 hrs by sulforhodamine B assay; settings: K562, 48 h, read-out: Activity
[13] = tested on: MDA-MB-435; assay: Cytotoxicity against human MDA-MB-435 cells assessed as cell growth at 10 uM; settings: read-out: Activity
In short: (§4)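 NCI-60 screen: cells grown in RPMI 1640 with 5% FBS and 2 mM L-glutamine, plated at 5000–40,000 cells/well according to doubling time, and preincubated 24 h at 37 °C, 5% CO2. The single 10 µM dose (DMSO stock) was added, then incubated 48 h. Cells were TCA-fixed and stained with 0.4% SRB, read at 515 nm, and growth % calculated against time-zero and control plates.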

[14] = tested on: OVCAR-5; assay: Cytotoxicity against human OVCAR5 cells assessed as cell growth at 10 uM; settings: read-out: Activity; in short: as §4
[15] = tested on: U-251; assay: Cytotoxicity against human U251 cells assessed as cell growth at 1 uM after 48 hrs by sulforhodamine B assay; settings: U-251, 48 h, read-out: Activity
[16] = Cytotoxicity against human […] cells assessed as cell growth at 0.001 uM after 48 hrs by sulforhodamine B assay; settings: read-out: Activity
[17] = tested on: COLO 205; assay: Cytotoxicity against human COLO205 cells assessed as cell growth at 0.001 uM after 48 hrs by sulforhodamine B assay; settings: COLO 205, 48 h, read-out: Activity
In short: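 NCI-60 five-dose screen. Cells were grown in RPMI 1640 with 5% FBS and 2 mM L-glutamine, plated at 5000–40,000 cells/well and preincubated for 24 h. Time-zero plates were TCA-fixed. DMSO-solubilized drug was added at five concentrations (10-fold or ½-log serial dilutions) for 48 h at 37 °C, 5% CO2. Cells were TCA-fixed, stained with 0.4% SRB and read at 515 nm. Percent growth used time-zero, control and test absorbances.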

[18] = tested on: M14; assay: Growth inhibition of human M14 cells after 48 hrs by sulforhodamine B assay; settings: M14, 48 h; for CC50: read-out: LC50 (the source's name); in short: as §1
[19] = tested on: LOX IMVI; assay: Cytotoxicity against human LOXIMVI cells assessed as cell growth at 10 uM; settings: read-out: Activity; in short: as §4
[20] = tested on: MDA-MB-231; assay: Growth inhibition of human MDA-MB-231 cells after 48 hrs by sulforhodamine B assay; settings: MDA-MB-231, 48 h; in short: as §1
[21] = tested on: EKVX; assay: Growth inhibition of human EKVX cells after 48 hrs by sulforhodamine B assay; settings: for CC50: read-out: LC50 (the source's name); in short: as §2
[22] = tested on: OVCAR-5; assay: Cytotoxicity against human OVCAR5 cells assessed as cell growth at 1 uM after 48 hrs by sulforhodamine B assay; settings: OVCAR-5, 48 h, read-out: Activity
[23] = tested on: COLO 205; assay: Cytotoxicity against human COLO205 cells assessed as cell growth at 10 uM; settings: read-out: Activity; in short: as §3
[24] = tested on: CAKI-1; assay: Cytotoxicity against human Caki1 cells assessed as cell growth at 0.01 uM after 48 hrs by sulforhodamine B assay; settings: CAKI-1, 48 h, read-out: Activity
[25] = tested on: SK-MEL-28; assay: Cytotoxicity against human SK-MEL-28 cells assessed as cell growth at 0.01 uM after 48 hrs by sulforhodamine B assay; settings: SK-MEL-28, 48 h, read-out: Activity
[26] = tested on: Malme-3M; assay: Cytotoxicity against human MALME-3M cells assessed as cell growth at 1 uM after 48 hrs by sulforhodamine B assay; settings: read-out: Activity

Compound | GI50 [1] | TGI [1] | CC50 [1] | GI50 [2] | LC50 [2] | TGI [2] | growth at 1 µM [3] | growth at 10 µM [4] | growth at 0.001 µM [5] | growth at 0.01 µM [6] | growth at 0.1 µM [7] | growth at 0.001 µM [8] | GI50 [9] | TGI [9] | CC50 [9] | growth at 1 µM [10] | growth at 10 µM [11] | growth at 0.001 µM [12] | growth at 10 µM [13] | growth at 10 µM [14] | other results
Cc1cc(O)cc(-c2nn(CC#N)cc2-c2ccnc(-c3ccc(N(C)C)cc3)c2)c1 | 1.86 µM | 5.94 µM | > 100 µM | 3.03 µM | > 100 µM | 13.4 µM | 2% | 44.5% | 91% | 88% | 77% | 96% | 3.36 µM | 18.2 µM | > 100 µM | 14% | -82% | 100% | -43.2% | 111% | growth at 1 µM [15]: 8%; growth at 0.001 µM [16]: 96%; growth at 0.001 µM [17]: 109%; GI50 [18]: 1.83 µM; TGI [18]: 4.76 µM; CC50 [18]: 20.4 µM; growth at 10 µM [19]: 33.7%; GI50 [20]: 2.94 µM; LC50 [20]: > 100 µM; TGI [20]: 22.6 µM; GI50 [21]: 3.92 µM; TGI [21]: 92.8 µM; CC50 [21]: > 100 µM; growth at 1 µM [22]: 64%; growth at 10 µM [23]: 38.9%; growth at 0.01 µM [24]: 102%; growth at 0.01 µM [25]: 94%; growth at 1 µM [26]: 27%
Cc1cc(O)cc(-c2nn(CC#N)cc2-c2ccnc(-c3ccc(Oc4ccccc4)cc3)c2)c1 | 3.82 µM | 17.1 µM | 42 µM | 3.87 µM | 44.1 µM | 16.7 µM | -27% | 58.8% | 88% | 89% | 78% | 72% | 2.14 µM | 5.38 µM | 26.1 µM | -34% | -96% | 63% | 60.5% | 96.8% | growth at 1 µM [15]: -97%; growth at 0.001 µM [16]: 97%; growth at 0.001 µM [17]: 107%; GI50 [18]: 1.7 µM; TGI [18]: 3.12 µM; CC50 [18]: 5.73 µM; growth at 10 µM [19]: 16.6%; GI50 [20]: 2.28 µM; LC50 [20]: 57.7 µM; TGI [20]: 7.33 µM; GI50 [21]: 2.16 µM; TGI [21]: 8.95 µM; CC50 [21]: > 100 µM; growth at 1 µM [22]: 35%; growth at 10 µM [23]: 28.4%; growth at 0.01 µM [24]: 90%; growth at 0.01 µM [25]: 94%; growth at 1 µM [26]: -75%
COc1cc(C)cc(-c2nn(CC#N)cc2-c2ccnc(-c3ccc(N(C)C)cc3)c2)c1 | 0.286 µM | 0.848 µM | > 100 µM | 0.246 µM | > 100 µM | 0.818 µM | -1% | 13.9% | 88% | 107% | -8% | 98% | 0.35 µM | 8.79 µM | > 100 µM | -1% | -61% | 66% | -22.6% | 55.9% | growth at 1 µM [15]: -5%; growth at 0.001 µM [16]: 104%; growth at 0.001 µM [17]: 107%; GI50 [18]: 0.258 µM; TGI [18]: 0.769 µM; CC50 [18]: > 100 µM; growth at 10 µM [19]: 5.2%; GI50 [20]: 1.09 µM; LC50 [20]: > 100 µM; GI50 [21]: 0.696 µM; TGI [21]: > 10 µM; CC50 [21]: > 100 µM; growth at 1 µM [22]: 31%; growth at 10 µM [23]: -73.2%; growth at 0.01 µM [24]: 92%; growth at 0.01 µM [25]: 102%; growth at 1 µM [26]: 61%

Source: ChEMBL document CHEMBL1165950, “Design and synthesis of new potent anticancer pyrazoles with high FLT3 kinase inhibitory selectivity” (Bioorg Med Chem, 2010)
